An excerpt weighted towards active compounds, which were near 1% of everything screened.
FXIa inh mix = factor XIa (human) inhibition, mixture screen; P03951; purified FXIa, fluorogenic substrate, pooled mixtures; inhibition, % at 5 µM; 62,000 tested, 0.19% active;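 further: each value is inhibition by a whole ten-compound pool holding the compound; 0% = enzyme with no mixture and 100% = wells lacking enzyme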
HePTP inh = human HePTP phosphatase inhibition. P35236. recombinant HePTP phosphatase activity, OD absorbance. inhibition, % at 20 µM. 110,000 tested, 0.64% active; in the data active means inhibition above about 50%;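 further: plate controls were vehicle for no effect and reference inhibitor for full effect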
AP ELISA ortho = orthogonal test for alternative complement pathway inhibitors; Human serum alternative complement pathway, LPS-coated ELISA, C3 deposition; tested in compound mixtures; AID 1235; inhibition, % at 5 µM; 62,000 tested, 0.08% active;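 active means inhibition above 30% in each of the two pooled mixtures holding the compound, so the lower value exceeds 30%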;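 further: 0% = serum in Mg-EGTA without compound and 100% = EDTA serum blank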
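Medium: diluted human serum in Mg2+-EGTA GVB++. Assay system: human serum complement alternative pathway, C3 deposition onto LPS. Also added: Plate-bound LPS. Technique: Anti-C3 ELISA, OD 450 nm. Measure: percent inhibition. Incubation: 1 h at 37 °C. Dosing: 5 µM each compound, pools of ten, 50 µM per pool.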
FXIIa mix inh = factor XIIa (human) inhibition, mixture screen; P00748; purified FXIIa, fluorogenic substrate, pooled mixtures; inhibition, % at 5 µM; 62,000 tested, 0.2% active; AID 684;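 further: 0% = enzyme without compound and 100% = no enzyme blank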
BAP1 block = human BAP1 deubiquitinase inhibition | Q92560 | recombinant BAP1, Ub-AMC hydrolysis fluorescence kinetic; stronger effect = lower value | calls only at 20 µM | 72,000 tested, 0.48% active | AID 436;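 active means activity remaining at or below 50% of control, provided the compound also passes the data quality filters; inactive means the rest, including low values that fail the filters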;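 further: 100% = DMSO wells rate and 0% = substrate alone blank rate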
BAP1 inh conf = confirmation of human BAP1 enzyme inhibitors; AID 753; 310 tested, 8% active; purified BAP1, Ub-ethyl ester hydrolysis, HPLC; stronger effect = lower value; % of control activity, % at 20 µM; shares compounds with BAP1 block;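 active means percent of control activity at or below 60%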
Active calls of the source: *; i = inactive; u = inconclusive; x = no result given; + = active, no number. Unless noted, no stated cut-off is given here; in the data, active means inhibition above about 20% (passing the limit was not always enough); inactive means the rest.

SMILES | FXIa inh mix | HePTP inh | AP ELISA ortho | FXIIa mix inh | BAP1 block | BAP1 inh conf
Cc1cc(Cl)c2c(c1)[C@]1(C(=O)N2)[C@@H]2C(=O)N(Cc3ccccc3)C(=O)[C@@H]2[C@@H]2CCCN21 | 10 | 8 | 12 | 3 | i | x
Cc1nc(N2CCCCC2)[nH]c(=O)c1C=O | x | 6 | x | x | x | x
COc1ccc(-c2nn(-c3ccccc3)cc2/C=C2\N=C(c3ccccc3)OC2=O)cc1[N+](=O)[O-] | x | -18 | x | x | x | x
Cc1cc(N)ccc1NC(=O)c1ccc(N)cc1 | x | x | x | x | i | x
O=C(CSc1nc2ccccc2n1Cc1ccccc1)N/N=C/c1cccc(O)c1 | x | 4 | x | x | x | x
N#Cc1c(NC(=O)CCN2C(=O)c3ccccc3C2=O)oc(-c2ccccc2)c1-c1ccccc1 | 0 | 6 | 20 | 3 | + | 50*
Oc1cccc(C=NC2CCCCC2)c1 | x | 64* | x | x | x | x
CCOC(=O)c1c(N)sc(C(=O)Nc2ccccc2OC)c1C | x | 4 | x | x | x | x
Cc1cc(Br)cc(/C=N/NC(=O)c2ccc3c(c2)OCO3)c1O | x | -3 | x | x | x | x
O=C(c1ccccc1)c1ccc(N=Cc2ccc([N+](=O)[O-])s2)cc1 | x | -16 | x | x | x | x
CC(=O)C(C(C)=O)c1c(Cl)c(O)c(O)c2c(C(=O)c3ccccc3)coc12 | 10 | -10 | -15 | 10 | + | 64
Cc1cccc(-n2c(=O)[nH]c3c(C(N)=O)nc(-c4ccccc4Cl)nc32)c1 | 8 | 1 | 13 | 1 | + | 139
CCC(=O)N1CCc2cc(S(=O)(=O)NC(C(=O)NCc3ccc(C)cc3)C(C)C)ccc21 (stereo unspecified) | 10 | 6 | 11 | 3 | + | i
C=Cc1c(C)c2cc3[nH]c(cc4nc(cc5nc(cc1[nH]2)C(C)=C5CCC(=O)O)C(CCC(=O)O)=C4C)c(C)c3C=C | x | x | x | x | + | x
CSc1nc2c(cnn2-c2ccc(C)c(C)c2)c(=O)[nH]1 | 8 | 4 | 21 | 10 | + | u
CCOC(=O)C1=C(O)CSC1=Nc1ccc(Cl)cc1Cl | x | -10 | x | x | x | x
N#Cc1nc(-c2ccccc2F)oc1NCCN1CCOCC1 | 1 | 0 | 26 | -3 | + | 87
COc1cccc(C(=O)NC2CCN(C(=O)N3CCCCC3)CC2)c1 | 3 | 3 | 2 | 5 | i | x
COC(=O)/C=C(\C)NC(=O)c1cccs1 | -1 | -8 | -13 | -1 | i | x
O=C(O)c1c(-c2ccccc2)c2oc3ccccc3c2[nH]c1=O | -3 | 0 | 13 | -19 | + | 115
C=CCN1C(=O)/C(=C/c2cccc([N+](=O)[O-])c2)C(=O)NC1=S | x | 10 | x | x | x | x
CCCn1c(NCc2cc(C)ccc2O)nc2ccccc21 | 0 | 9 | 8 | 3 | i | x
CCOC(=O)C1=C(C)N=c2s/c(=C/c3ccco3)c(=O)n2C1c1cccc(OC)c1 (stereo unspecified) | 10 | -3 | 13 | -20 | + | 66
COc1ccccc1N1C(=O)C(=Cc2cccn2C)C(=O)NC1=S | x | 102* | x | x | x | x
O=C(COc1ccc(C23CC4CC(CC(C4)C2)C3)cc1)Nc1cccc([N+](=O)[O-])c1 | x | x | x | x | i | x
SMILES | FXIa inh mix | HePTP inh | AP ELISA ortho | FXIIa mix inh | BAP1 block | BAP1 inh conf
O=C(CSc1nc2c(c(=O)n1-c1ccc(Cl)cc1)SCC2)Nc1ccc2c(c1)OCCO2 | 4 | 6 | 14 | 7 | + | 49*
CC(C)OCCCn1c(=NC(=O)c2ccncc2)c(C#N)cc2c(=O)n3ccccc3nc21 | -30 | 16 | 38* | 7 | i | x
CCC(C)C(=O)Nc1nnc(-c2cccs2)s1 (stereo unspecified) | -10 | -2 | -20 | -2 | + | 92
CC(=O)OC1c2c(ccc3ccc(=O)oc23)OC(C)(C)C1OC(=O)CC(C)C (stereo unspecified) | 0 | 4 | 2 | 9 | + | 99
CC(=O)Nc1sc2c(c1CN1CCN(c3ccccn3)CC1)CCCC2 | -2 | -4 | -2 | 8 | i | x
Cc1ccccc1CS(=O)(=O)CCC(=O)NCCCN1CCN(c2ccccc2F)CC1 | -3 | 12 | 18 | 28 | i | x
COc1ccc(C(=O)Nc2nnc(Cc3cccs3)s2)cc1OC | 6 | 13 | 6 | 9 | i | x
CCCc1ccc(Oc2cn[nH]c2-c2ccc(O)c(C)c2O)cc1 | -5 | -3 | -4 | 9 | + | 59*

Screening results deposited in PubChem BioAssay by several laboratories.
